Experimental data reported in ChEMBL document CHEMBL4014311, “Discovery of a Hepatitis C Virus NS5B Replicase Palm Site Allosteric Inhibitor (BMS-929075) Advanced to Phase 1 Clinical Studies” (J Med Chem, 2017).

Columns and labels:
[1] = system: Hepatitis C virus; assay: Ratio of EC50 for HCV genotype 1b infected in human HuH7 cells in presence of 40% human serum to EC50 for HCV genotype-1b infected in human HuH7 cells; format: functional, Hepacivirus hominis
[2] = target: Cytochrome P450 3A4 (Homo sapiens, UniProt P08684); assay: Inhibition of microsomal CYP3A4 (unknown origin); format: ADME
Sequence of Cytochrome P450 3A4 (P08684 whole entry): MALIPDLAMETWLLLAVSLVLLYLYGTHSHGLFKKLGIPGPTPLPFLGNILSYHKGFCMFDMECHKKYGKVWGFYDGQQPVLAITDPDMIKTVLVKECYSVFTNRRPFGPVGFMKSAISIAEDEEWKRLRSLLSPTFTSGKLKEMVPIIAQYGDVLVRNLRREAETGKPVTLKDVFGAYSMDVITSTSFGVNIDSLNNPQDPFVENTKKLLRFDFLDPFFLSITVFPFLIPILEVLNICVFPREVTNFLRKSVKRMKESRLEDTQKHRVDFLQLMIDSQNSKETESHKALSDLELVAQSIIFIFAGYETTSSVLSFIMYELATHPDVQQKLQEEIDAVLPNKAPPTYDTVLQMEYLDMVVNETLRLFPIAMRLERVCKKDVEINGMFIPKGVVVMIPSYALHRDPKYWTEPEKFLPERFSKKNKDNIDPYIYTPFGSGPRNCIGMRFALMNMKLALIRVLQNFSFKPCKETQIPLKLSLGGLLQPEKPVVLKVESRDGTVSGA

[3] = Oral bioavailability in Sprague-Dawley rat at 6 mg/kg by LC/MS/MS analysis; format: ADME, organism-based; details: in vivo
Outline: (§1)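 Rats were fasted overnight with free access to water, then dosed by gastric gavage with an […] solution in 90:10 PEG-400/ethanol (v/v), n = 3 per group. EDTA plasma was sampled predose and at 15, 30, 45, 60 min and 2, 4, 6, 8, 24 h, then assayed by LC/MS/MS. Parameters come from noncompartmental analysis: Cmax observed directly, AUC by linear/log trapezoidal summation, F as dose-normalized PO/IV AUC ratio.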

[4] = system: Hepatitis C virus; assay: Ratio of EC50 for HCV genotype 1a infected in human HuH7 cells in presence of 40% human serum to EC50 for HCV genotype 1a infected in human HuH7 cells; format: functional, Hepacivirus hominis, subtype 1a
[5] = Cmax in Sprague-Dawley rat at 6 mg/kg, po administered via gavage by LC/MS/MS analysis; format: ADME, organism-based; set-up: dose 6 mg/kg, route oral; details: in vivo; outline: as §1
[6] = Half life in dog liver microsomes; format: ADME, Canis lupus familiaris, microsome
[7] = target: T1, Cytochrome P450 2C8 (Homo sapiens, UniProt P10632); assay: Inhibition of microsomal CYP2C8 (unknown origin); format: ADME
T1 sequence (P10632 whole entry): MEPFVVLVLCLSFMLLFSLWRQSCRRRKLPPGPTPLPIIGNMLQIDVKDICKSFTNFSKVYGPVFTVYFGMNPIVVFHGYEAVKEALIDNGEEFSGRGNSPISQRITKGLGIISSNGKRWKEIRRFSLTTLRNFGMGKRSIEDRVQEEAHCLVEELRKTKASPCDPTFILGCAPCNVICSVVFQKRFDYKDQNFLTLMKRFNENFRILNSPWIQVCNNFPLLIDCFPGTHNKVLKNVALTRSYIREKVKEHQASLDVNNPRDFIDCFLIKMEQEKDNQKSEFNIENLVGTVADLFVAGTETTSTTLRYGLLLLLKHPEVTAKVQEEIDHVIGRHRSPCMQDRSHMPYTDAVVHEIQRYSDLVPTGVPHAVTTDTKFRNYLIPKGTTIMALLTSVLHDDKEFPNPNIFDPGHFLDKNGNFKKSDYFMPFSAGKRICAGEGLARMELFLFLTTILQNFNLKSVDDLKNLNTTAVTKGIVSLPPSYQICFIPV

[8] = Ratio of drug uptake in Sprague-Dawley rat liver to plasma at 6 mg/kg, po administered via gavage after 24 hrs by LC/MS/MS analysis; format: ADME, organism-based
Outline: (§2)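 Rats fasted overnight, then dosed by gavage at 6 mg/kg in 90:10 PEG-400/ethanol (v/v). Plasma sampled serially from cannula into EDTA tubes predose and at 15, 30, 45, 60 min and 2, 4, 6, 8, 24 h; n = 3. Livers removed at 6 h (satellite animals) and 24 h, homogenized in 80% acetonitrile/HBSS, assayed by LC/MS/MS. Tmax taken directly from observed data.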

[9] = target: T2, Nuclear receptor subfamily 1 group I member 2 (Homo sapiens, UniProt O75469); assay: Transactivation of PXR (unknown origin); format: ADME
T2 sequence (O75469 whole entry): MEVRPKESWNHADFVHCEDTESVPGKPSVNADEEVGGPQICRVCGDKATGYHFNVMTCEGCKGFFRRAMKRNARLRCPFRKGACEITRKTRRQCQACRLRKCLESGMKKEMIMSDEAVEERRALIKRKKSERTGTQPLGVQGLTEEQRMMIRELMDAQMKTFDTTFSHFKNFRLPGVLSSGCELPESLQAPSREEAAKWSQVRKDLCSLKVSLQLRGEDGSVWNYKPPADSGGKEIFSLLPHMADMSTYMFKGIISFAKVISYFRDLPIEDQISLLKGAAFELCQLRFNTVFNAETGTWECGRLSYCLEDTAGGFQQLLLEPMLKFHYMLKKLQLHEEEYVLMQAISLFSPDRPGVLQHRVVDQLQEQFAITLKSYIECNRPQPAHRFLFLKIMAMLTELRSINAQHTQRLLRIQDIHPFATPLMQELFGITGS

[10] = target: hERG (Homo sapiens, UniProt Q12809); assay: Inhibition of human ERG at 10 uM by patch clamp assay
Sequence of hERG (Q12809 whole entry): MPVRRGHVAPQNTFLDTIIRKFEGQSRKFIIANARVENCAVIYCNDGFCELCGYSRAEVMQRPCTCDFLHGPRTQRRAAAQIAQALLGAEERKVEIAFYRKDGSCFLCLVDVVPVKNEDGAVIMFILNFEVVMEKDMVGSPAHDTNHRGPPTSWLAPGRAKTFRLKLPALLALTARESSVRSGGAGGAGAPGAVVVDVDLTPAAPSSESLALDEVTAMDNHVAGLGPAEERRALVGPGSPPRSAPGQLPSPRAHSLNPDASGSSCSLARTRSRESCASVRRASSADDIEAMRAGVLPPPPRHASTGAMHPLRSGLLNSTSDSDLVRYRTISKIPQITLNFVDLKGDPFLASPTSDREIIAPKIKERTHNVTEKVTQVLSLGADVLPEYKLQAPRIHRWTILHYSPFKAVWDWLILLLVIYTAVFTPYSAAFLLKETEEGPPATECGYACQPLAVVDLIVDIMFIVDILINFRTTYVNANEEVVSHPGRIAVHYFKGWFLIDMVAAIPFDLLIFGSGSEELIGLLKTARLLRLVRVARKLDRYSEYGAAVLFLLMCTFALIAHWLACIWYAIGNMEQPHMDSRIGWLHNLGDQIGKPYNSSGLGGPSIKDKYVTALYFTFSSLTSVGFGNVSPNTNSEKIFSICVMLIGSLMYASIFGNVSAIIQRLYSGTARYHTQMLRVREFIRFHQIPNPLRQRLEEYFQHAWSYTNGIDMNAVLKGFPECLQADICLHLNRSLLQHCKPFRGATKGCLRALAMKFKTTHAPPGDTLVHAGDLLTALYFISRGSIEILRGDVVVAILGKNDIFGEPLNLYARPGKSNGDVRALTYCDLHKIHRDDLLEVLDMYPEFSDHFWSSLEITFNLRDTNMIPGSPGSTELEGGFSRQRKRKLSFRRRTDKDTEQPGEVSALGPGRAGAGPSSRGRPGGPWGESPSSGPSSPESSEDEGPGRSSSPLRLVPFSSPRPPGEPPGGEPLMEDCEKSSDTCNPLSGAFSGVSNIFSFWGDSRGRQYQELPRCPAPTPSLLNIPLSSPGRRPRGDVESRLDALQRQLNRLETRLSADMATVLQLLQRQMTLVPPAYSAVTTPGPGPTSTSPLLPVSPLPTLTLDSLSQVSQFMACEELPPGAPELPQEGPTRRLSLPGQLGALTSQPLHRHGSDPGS

[11] = Half life in monkey liver microsomes; format: ADME, Macaca mulatta, microsome; details: rhesus monkey
[12] = Lipophilicity, log D of the compound at pH 6.5 by shake flask method; format: physicochemical; details: buffer
[13] = system: Hepatitis C virus; assay: Antiviral activity against HCV genotype 1b infected in human HuH7 cells after 3 days by luciferase reporter assay; format: functional, cell-based, Hepacivirus hominis; details: Hepatitis C virus, genotype 1b, Huh-7, 72 h; read-out: EC50
[14] = AUC in Sprague-Dawley rat at 6 mg/kg, po administered via gavage by LC/MS/MS analysis; format: ADME, organism-based; details: in vivo; outline: as §1
[15] = Membrane permeability at pH 7.4 by PAMPA; format: physicochemical; details: read-out: permeability
[16] = system: Rattus norvegicus; assay: Half life in Sprague-Dawley rat at 2 mg/kg,iv by LC/MS/MS analysis; format: ADME, organism-based; details: in vivo
Outline: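 A 10 min constant-rate jugular vein infusion was given in 90:10 PEG-400/ethanol (v/v), n = 3 rats. Plasma was sampled predose and at 10, 15, 30, 45, 60 min and 2, 4, 6, 8, 24 h, then assayed by LC/MS/MS. Clearance and apparent terminal t1/2 were estimated by noncompartmental analysis.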

[17] = system: Hepatitis C virus; assay: Antiviral activity against HCV genotype 1a infected in human HuH7 cells after 3 days by luciferase reporter assay; format: functional, cell-based, Hepacivirus hominis, subtype 1a; details: Hepatitis C virus, subtype 1a, Huh-7, 72 h; read-out: EC50
[18] = Drug uptake in Sprague-Dawley rat liver at 6 mg/kg, po via gavage after 6 hrs by LC-MS/MS analysis; format: ADME, organism-based; details: read-out: Drug uptake
Outline: (§3)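 Fasted rats were dosed orally in 90:10 PEG-400/ethanol; 6 h livers came from satellite animals. In the screening variant, n = 2 and plasma was taken to 6 h with livers at the terminal point. Livers were rinsed, blotted, weighed and homogenized in 2 volumes of 80% acetonitrile in HBSS per gram, then centrifuged. Supernatant and plasma were analysed by LC/MS/MS.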

[19] = Inhibition of HCV genotype 1b NS5B replicase C316N mutant infected in human HuH7 cells assessed as reduction of viral replication after 3 days by luciferase reporter assay; format: cell-based, Hepatitis C virus subtype 1b; details: Hepatitis C virus, Huh-7, 72 h
[20] = Cytotoxicity against human HuH7 cells after 3 days by CellTiter-Blue assay; format: cell-based, Huh-7
[21] = system: Rattus norvegicus; assay: Volume of distribution at steady state in Sprague-Dawley rat at 2 mg/kg, iv by LC/MS/MS analysis; format: ADME, organism-based; details: in vivo
Outline: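 Rats received a 2 mg/kg IV dose in 90:10 PEG-400/ethanol as a 10 min constant-rate jugular infusion. Blood collected predose and at 10, 15, 30, 45, 60 min and 2, 4, 6, 8, 24 h; n = 3. Plasma analyzed by LC/MS/MS. Vss derived by noncompartmental analysis of IV data.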

[22] = Half life in rat liver microsomes; format: ADME, microsome
[23] = Tmax in Sprague-Dawley rat at 6 mg/kg, po administered via gavage by LC/MS/MS analysis; format: ADME, organism-based; details: in vivo; outline: as §2
[24] = Half life in human liver microsomes; format: ADME, microsome
[25] = Drug uptake in Sprague-Dawley rat liver at 6 mg/kg, po administered via gavage after 24 hrs by LC/MS/MS analysis; format: ADME, organism-based; details: read-out: Drug uptake; outline: as §3
[26] = target: Voltage-gated inwardly rectifying potassium channel KCNH2 (Homo sapiens, UniProt Q12809); assay: Inhibition of human ERG by thallium flux assay
Sequence of Voltage-gated inwardly rectifying potassium channel KCNH2 (Q12809 whole entry): as above

[27] = Metabolic stability in human liver microsomes assessed as parent compound remaining after 10 mins; format: ADME, microsome; details: read-out: Stability
[28] = Metabolic stability in rat liver microsomes assessed as parent compound remaining after 10 mins; format: ADME, microsome; details: read-out: Stability
[29] = Drug uptake in Sprague-Dawley rat plasma at 6 mg/kg, po via gavage after 6 hrs by LC-MS/MS analysis; format: ADME, organism-based; outline: as §3
[30] = Clearance in Sprague-Dawley rat at 6 mg/kg, po via gavage by LC-MS/MS analysis; format: ADME, organism-based; details: in vivo
[31] = Ratio of IC50 for HCV genotype 1b […] replicase to EC50 for HCV genotype 1b infected in human HuH7 cells; set-up: species or system Hepatitis C virus subtype 1b
[32] = Inhibition of HCV genotype 1b NS5B replicase expressed in Escherichia coli BL21(DE3) using polyA/biotinylated oligo(dT12) as template/primer in presence of [3H]UTP after 60 mins by SPA assay; set-up: species or system Hepatitis C virus subtype 1b

Structure (SMILES)	IC50 [2] [nM]	half-life [6] [h]	IC50 [7] [nM]	EC50 [9] [nM]	half-life [11] [h]	logD [12]	EC50 [13] [nM]	Papp [15] [×10⁻⁶ cm/s]	EC50 [17] [nM]	concentration at 6 h [18] [µM]	EC50 [19] [nM]	half-life [22] [h]	half-life [24] [h]	also measured
CNC(=O)c1c(-c2ccc(F)cc2)oc2ccc(-c3cc(C(=O)NC4(c5ncccn5)CC4)ccc3C)cc12	11400	0.767	3900	> 50000	0.85	4.76	1	76.9	2.3	8.7	51	1.43	> 2	Ratio EC50 [1]: 4; bioavailability [3]: > 100%; Ratio EC50 [4]: 4; Cmax [5]: 6.7 µM; Kp at 24 h [8]: 2.4; inhibition at 10 µM [10]: 96%; AUC [14]: 48.7 µM·h; t1/2 [16]: 5.3 h; CC50 at 72 h [20]: 20000 nM; Vdss [21]: 6.1 L/kg; Tmax [23]: 4.7 h; concentration at 24 h [25]: 0.614 µM; IC50 [26]: 4800 nM
CNC(=O)c1c(-c2ccc(F)cc2)oc2ccc(-c3cc(C(=O)NC4(c5ccccn5)CC4)ccc3C)cc12	4100	0.233	1000	1600	0.333	5.42	1.9	99.9	2.8	15.7	55	1.02	1.8	remaining at 10 min [27]: 89%; remaining at 10 min [28]: 82%; concentration at 6 h [29]: 1.64 µM; CL/F [30]: 14 mL/min/kg
CNC(=O)c1cccc(-c2ccc3oc(-c4ccc(F)cc4)c(C(=O)NC)c3c2)c1							590							Ratio IC50/EC50 [31]: 2; IC50 [32]: 2200 nM
